We go through 13 compounds from PubChem BioAssay AID463209 (The Scripps Research Institute Molecular Screening Center, 2010).

The structures appear in SMILES notation. Activity calls are given as the source filed them.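 How the source made its calls: active means parasite growth inhibition of at least 50% in red blood cells; inactive means the rest.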

One may read the inhibition as the drop in the measured response relative to a control, in per cent.

The test has as its system P. falciparum 3D7 in RBCs, 3H-hypoxanthine incorporation, 48 h. Nature of the test: P. falciparum growth inhibition in erythrocytes, late-stage follow-up, P. falciparum M1AAP inhibitor project, cell-based, radiolabel readout, RBCs (AID 463209). Particulars: at 10 µM; stronger effect = higher value. The method in brief: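 Assay system: Plasmodium falciparum clone 3D7 in human red blood cells | Buffer or medium: Hypoxanthine-free RPMI medium with 10% serum | Compound: 10 µM single dose | Schedule: 48 h at 37 °C, low-oxygen gas mix | Signal: 3H beta counting after harvest | Measure: % growth inhibition versus vehicle control | Benchmarks: Uninfected RBCs, vehicle-only parasites | Repeats: 6–9 replicates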
As to `O=C1/C(=C/c2cccs2)SC(=S)N1NS(=O)(=O)c1ccccc1`, the inhibition is 1% (inactive).
With `COc1ccc(OC)c(/C=C2\SC(=S)N(C(C(=O)O)c3ccccc3)C2=O)c1` (stereo not drawn), the inhibition was 3% (inactive).
Turning to `O=C(Nn1c(C2CCC2)nc2ccccc2c1=O)c1cccs1`, the inhibition is 8% (inactive).
For the compound `CC(=O)N1N=C(c2c(O)n(C)c(=O)n(C)c2=O)CC1c1ccccc1` (stereo not drawn), the inhibition was 2% (inactive).
As for `O=C(O)CCC(=O)N1N=C(c2c(-c3ccccc3)c3cc(Cl)ccc3[nH]c2=O)CC1c1ccco1` (stereo not drawn), the figure is 0% (inactive); as for `COc1ccccc1-c1nc2ccccc2c(=O)n1NC(=O)c1cccs1`, 4% (inactive); as for `O=C(NCc1ccco1)C1CCCN(S(=O)(=O)c2cccc3nonc23)C1` (stereo not drawn), 0% (inactive).
As for `O=C(NCc1cccc(F)c1)C1CCN(S(=O)(=O)Cc2ccccc2)CC1`, the figure is 15% (inactive).
As for `COc1ccc(C2CC(c3c(-c4ccccc4)c4cc(Cl)ccc4[nH]c3=O)=NN2C(=O)CCC(=O)O)cc1` (stereo not drawn), the figure is 0% (inactive); as for `O=C1N=c2ccccc2=C1c1sc(=S)n(NC(=O)c2cccc(O)c2)c1O`, 0% (inactive); as for `O=C(NCCC1=CCCCC1)C1CCN(S(=O)(=O)c2ccc(Br)s2)CC1`, 0% (inactive).
Turning to `O=C(O)CCC(=O)N1N=C(c2c(-c3ccccc3)c3cc(Cl)ccc3[nH]c2=O)CC1c1cccs1` (stereo not drawn), the inhibition is 0% (inactive).
Take `O=C1N=c2ccccc2=C1c1sc(=S)n(NC(=O)c2ccccc2)c1O`: the inhibition was 6% (inactive).
